Assay outcomes (PubChem BioAssay)
Hits are enriched below; roughly 12% of the tested compounds scored in any of these assays.
b-catenin transl: modulators of beta-catenin nuclear translocation. HeLa beta-catenin nuclear translocation, immunofluorescence imaging. nuclear translocation activity, % at 5 µM. actives 0.3% (n = 190,000). AID 1665;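 active = nuclear translocation activity above 50% at 5 µM, with a well cell count of 50 or more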;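 also: per-cell ratio of nuclear to cytoplasmic median beta-catenin stain intensity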
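Assay system: human HeLa cells, native beta-catenin; doses: 5 µM primary, 0.02–20 µM confirmation; incubation: compound treatment 24 h, 37°C, 5% CO2; technique: fluorescence imaging of beta-catenin antibody stain plus DAPI; measure: % activation, nuclear-to-cytoplasmic median beta-catenin signal ratio per cell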
L major viab: Leishmania major promastigote growth inhibition | Leishmania major promastigotes, resazurin fluorescence viability | inhibition, % at 10 µM | actives 9% (n = 200,000) | AID 1063; in the data active = inhibition above about 50%;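 also: promastigotes grown with compound for 44 hours at 28 °C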
Autophagy HCS: autophagy modulation, high-content screen | MEF GFP-LC3 puncta imaging; test concentration mostly 10 µM | calls only at 10 µM (by protocol) | actives 0.98% (n = 190,000) | AID 463193;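 active = percentage of spot-positive cells more than 3 SD above its plate mean, without a fluorescence outlier flag or 80% toxicity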
CHOP inh: CHOP inhibition in unfolded protein response. inhibition, % at 10 µM. CHO-K1 CHOP-promoter luciferase, tunicamycin-induced, 15-18 h. actives 3.8% (n = 220,000). AID 2732;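 active = compounds that reduced the stress-induced luciferase reporter signal by more than about 70% of percent inhibition, limit read from the data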
Dynein transport: blocks dynein driven cargo transport along microtubules; 3617.4 mouse cells, GR-EGFP nuclear translocation imaging; test concentration mostly 20 µM; stimulated with dexamethasone, 1 µM; hits give low values; z-score, hits read low; actives 0.47% (n = 220,000); AID 1381;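 active = plate z-score of nuclear minus cytoplasmic receptor signal below a set negative limit, without overly bright fluorescence or cell loss, cut at about -3.5 in these data, passing the limit was not always enough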;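 also: z-score of nuclear minus cytoplasmic ring GR-EGFP intensity difference per well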
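Buffer or medium: Induction medium lacking tetracycline, stripped serum | Also added: Dexamethasone agonist, 1.0 µM final, for 30 min | Timing: 48 h induction, 1 h compound, 30 min dex at 37 °C | Detection: Formaldehyde fixation, Hoechst nuclear stain, 10x automated fluorescence imaging | Measure: Nuclear versus cytoplasmic GR-EGFP signal, averaged per well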
MT stabilize HCS: microtubule stabilization, imaging screen | % tubulin-high responders, % at 10 µM | HeLa tubulin immunostaining HCS, 24 h; share of cells brighter than vehicle mean+2SD | AID 2205 | actives 0.83% (n = 200,000);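 active = plate Z-score above 3 for both tubulin-high and condensed-nucleus cell shares, with cell loss under 80%, at 10 µM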;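 also: anti alpha tubulin signal scored within the nucleus-defined area of each cell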
Each line names hits and unclear results; the compound was inactive in the other large screens.

O=c1cnnc(N/N=C/c2ccccn2)[nH]1	none (no result: L major viab, Autophagy HCS, MT stabilize HCS)
Cc1ccc(NC(=O)Nc2ccc(Cl)cc2)c(Br)c1	CHOP inh 86
Cc1cc(NC(=O)CCN2CCC(C(N)=O)CC2)ccc1Br	L major viab 82
CCN=C1S/C(=C\c2sccc2C)C(=O)N1CC	none
CCOc1cc(-c2nc(-c3ccc(OC)cc3)no2)cc(OCC)c1OCC	none
COc1cccc2sc(NC(=O)c3ccc(S(=O)(=O)N4CCOCC4)cc3)nc12	L major viab 51
CN(C)/C=C/C(=O)c1cnc(-c2ccccn2)s1	none
CCCCC(=O)N(CCOC)c1nnc(-c2ccccc2C)s1	CHOP inh 74
CCCCSc1nc(SCC(=O)NCc2ccco2)c2c3c(sc2n1)COC(C)(CC)C3 (centres undefined)	none
CN1CCN(c2nc(-c3ccccc3)nc3c2oc2ccccc23)CC1	none (no result: L major viab, Autophagy HCS, CHOP inh, Dynein transport, MT stabilize HCS)
Nc1ccccc1-c1nnn(CC(=O)N2CCCc3ccccc32)n1	Autophagy HCS active
CNc1oc(-c2ccccc2Cl)nc1P(=O)(c1ccccc1)c1ccccc1	CHOP inh 80
CCC(=Nc1ccccc1OC)C1=C(O)CC(c2ccccc2)CC1=O (centres undefined)	L major viab 53, MT stabilize HCS 15
COc1ccc(C(c2nnnn2Cc2ccccc2)N2CCN(c3nc4ccccc4s3)CC2)cc1 (centres undefined)	L major viab 100
O=C(Cc1ccc(Cl)cc1)Nc1ccccc1Sc1ccccc1	CHOP inh 75.1 (no result: b-catenin transl)
O=C(O)c1cc(NS(=O)(=O)c2ccc(N3CCOCC3)c([N+](=O)[O-])c2)cc(C(=O)O)c1	none
CCC(C)(C)NC(=O)C(c1ccc(C)cc1)N(Cc1ccco1)C(=O)CCC(=O)Nc1nccs1 (centres undefined)	none (no result: b-catenin transl)
COc1ccc(C)cc1S(=O)(=O)N(CC(=O)Nc1cc([N+](=O)[O-])ccc1C)c1ccc(C)c(C)c1	L major viab 99
O=C(N/C(=C/c1cccc(Br)c1)c1nc(=S)[nH][nH]1)c1ccccc1	none
CCC(C)n1c(C)nc2c(c1=O)c1nc3ccccc3nc1n2CCC1=CCCCC1 (centres undefined)	L major viab 57
COc1cc(N/C=C(\C(C)=O)c2ccccc2)cc(OC)c1	none
COc1ccc(Cl)cc1Nc1nc(C)cc(C)c1C(N)=O	none
O=S(=O)(/C=C/c1ccccc1)N1CCN(Cc2ccccc2)CC1	L major viab 78
COc1ccc(CC2(CO)CCN(Cc3ccc(NC(C)=O)cc3)CC2)cc1	none
Cc1nn2c(N3CCOCC3)c3c(nc2c1-c1ccccc1)CCCC3	CHOP inh 72
Cc1cc(C)nc(SCNC(=O)c2ccc(F)cc2)n1	none
O=c1[nH]c(-c2ccccn2)nc2sc(-c3ccccc3)cc12	L major viab 100
O=C(NCC(=O)N(CCN1CCOCC1)C(C(=O)NC1CCCC1)c1ccccc1)c1cccs1 (centres undefined)	none
CCN1C=C(C(=O)OC)C(c2cccc(OC)c2OC)C(C(=O)OC)=C1	none
S=c1[nH]nc(C2CCCCC2)n1/N=C/c1cccs1	none
C/C(=N\Nc1ccc(F)cc1F)c1ccc(Br)s1	CHOP inh 71
COCCCNC(=S)N(Cc1cccnc1)Cc1ccc(OC)c(OC)c1	L major viab 89
Cc1ccccc1NC(=S)c1nc2ccccc2[nH]1	L major viab 90
COc1ccccc1CCc1nnc(CCC(=O)NC(C)Cc2cccnc2)o1 (centres undefined)	none
COc1cc(C)ccc1OCCOCCOc1ccc(C)cc1[N+](=O)[O-]	none
CCCNC(=O)NS(=O)(=O)c1ccc(Cl)cc1	none
COc1ccc(N=CC2=C(O)CC(c3ccccc3)CC2=O)c(OC)c1 (centres undefined)	MT stabilize HCS 27 (no result: b-catenin transl)
O=C(O)c1ccc2cccnc2c1O	none (no result: L major viab, Autophagy HCS, MT stabilize HCS)
CC(NC(=O)C12CC3CC(CC(C3)C1)C2)C(=O)N/N=C/C1=C(N2CCOCC2)C(=C\c2cccc([N+](=O)[O-])c2)/CC1 (centres undefined)	L major viab 98
COc1ccc(N(C(=O)Cn2nnc(-c3ccccc3F)n2)C(C(=O)NCC2CCCO2)c2ccc(Cl)cc2)cc1 (centres undefined)	none
NC(=O)C1CCN(C(c2ccccc2)c2nnnn2C2CCCC2)CC1 (centres undefined)	none
COc1ccc(C2CC(c3ccc4ccccc4c3)=NN2C(=O)COC(=O)C2CCC(=O)N2)cc1 (centres undefined)	none
COc1ccccc1/C=C/C=N/n1c(-c2ccccc2)n[nH]c1=S	none (no result: L major viab, Autophagy HCS, MT stabilize HCS)
COc1ccc(/C=C/C(=O)Nc2cccc(F)c2)cc1S(=O)(=O)N1CCOCC1	L major viab 50
Cc1ccc(SCc2ccc(C(=O)NCc3ccncc3)cc2)cc1	none
COc1cc(/C=N/N2C(=O)C3C4C=CC(CC4)C3C2=O)ccc1O (centres undefined)	none
COc1ccccc1/C=C/C=N/n1c(C2CCCCC2)n[nH]c1=S	CHOP inh 94
N#CC1=C(N)NC(SCC(=O)c2ccc(Cl)cc2)=C(C#N)C12CCCC2	none
CC(=O)Nc1ccc(-c2cn3cc(C)ccc3n2)cc1	none
COc1ccc(NS(=O)(=O)c2ccc(N3CCOCC3)c(NC(=O)c3ccco3)c2)cc1	none
OC(COc1ccc(CNCc2cccnc2)cc1)CN1CCc2ccccc2C1 (centres undefined)	L major viab 90
CCOC(=O)CNS(=O)(=O)c1cc(-c2nnc(Nc3ccc4c(c3)OCO4)c3ccccc23)ccc1C	L major viab 55.5
COc1ccc(/C=C2\SC(=O)N=C2N)cc1OC	L major viab 53
CCOC(=O)c1ccc[n+](CC(=O)Nc2cc(C(F)(F)F)ccc2Cl)c1	none
COc1ccc(/C=N/NC(=O)c2ccc(COc3ccccc3Cl)o2)c(OC)c1C	L major viab 56, CHOP inh 87
C=C(C)COc1ccc(-c2nc(N)ncc2Oc2ccccc2OC)c(O)c1	CHOP inh 93
COc1ccc(NS(=O)(=O)c2cc(OCC(N)=O)c(C)cc2Cl)cc1	L major viab 76
CC(C)c1ccc(S(=O)(=O)Nc2ccc(SC(F)F)cc2)cc1	CHOP inh 101.1
O=C(CN1C(=O)c2ccccc2C1=O)OCN1C(=O)c2ccccc2C1=O	none (no result: b-catenin transl, CHOP inh)
COC(=O)c1ccc(CNC(=O)COC(=O)C2CC3C=CC2C3)cc1 (centres undefined)	none
N#Cc1ccc(C(c2nnnn2C2CCCC2)N2CCC(Cc3ccccc3)CC2)cc1 (centres undefined)	none
Cc1cc(NC(=O)/C(C#N)=C/c2ccc(-c3cccc(C(F)(F)F)c3)o2)n(-c2ccccc2)n1	CHOP inh 84.8
Cc1ccc(-n2ncc(-c3nn[nH]n3)c2N)cc1	none (no result: L major viab, Autophagy HCS, MT stabilize HCS)
